In the library only some 10% were active in any assay of this set; here they are far more common.
Diaph act CS – compounds boosting diaphorase resazurin reduction – biochemical, uHTS, resorufin fluorescence, counter-screen for diaphorase-coupled primary assays, primary screen; activation factor at 20 µM; hit rate 0.005% among 190,000; AID 1229, 2008; Diaphorase/resazurin coupled assay, 16 min; stronger effect = higher value; 1 = vehicle wells, 0 = NADH-free wells;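 active means diaphorase activity raised at least twofold by the compound at 20 µM; inactive means activation factor below 2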
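Material: Purified diaphorase enzyme from Clostridium kluyveri | Buffer or medium: 50 mM HEPES pH 7.4 with 4.542 mM MgCl2, 0.005% Tween 20 | Times: 16 min enzyme reaction, ambient temperature | Signal: Red resorufin fluorescence at 544/590 nm excitation/emission | Measure: Increased resorufin signal from activators or reducing compounds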
WT yeast gro inh – growth inhibition of WT strain, primary screen, mitochondrial fusion inhibitor project, WT and mutant strains, chemical genetic; mitochondrial fusion phenotypic screen; inhibition, % at 10 µM; hit rate 2.1% among 190,000; AID 1362, 2008; in the data active means inhibition above about 58%; tested in S. cerevisiae
PMI act hi M6P – human PMI activators, high substrate, primary screen, biochemical, fluorescence intensity, near-saturating mannose 6-phosphate; Mannose-6-phosphate isomerase (Homo sapiens), P34949; coupled PMI enzyme assay, resazurin fluorescence, 20 min; stronger effect = higher value; 1 = untreated enzyme, 0 = substrate-free blank; activation factor at 20 µM; hit rate 0.34% among 190,000;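 active means activation factor of 2 or more at 20 µM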
Target sequence (P34949 whole entry, looked up): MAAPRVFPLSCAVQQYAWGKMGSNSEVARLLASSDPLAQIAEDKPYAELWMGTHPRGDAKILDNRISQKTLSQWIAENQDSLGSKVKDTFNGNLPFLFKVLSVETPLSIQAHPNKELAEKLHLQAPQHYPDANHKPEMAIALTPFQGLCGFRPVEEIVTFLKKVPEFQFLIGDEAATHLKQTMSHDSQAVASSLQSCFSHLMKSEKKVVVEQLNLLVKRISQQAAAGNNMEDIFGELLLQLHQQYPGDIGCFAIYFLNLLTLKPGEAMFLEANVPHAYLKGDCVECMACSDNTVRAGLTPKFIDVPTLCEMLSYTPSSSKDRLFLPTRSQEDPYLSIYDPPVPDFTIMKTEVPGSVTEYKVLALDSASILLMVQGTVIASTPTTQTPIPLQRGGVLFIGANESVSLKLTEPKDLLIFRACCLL
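Material: human phosphomannose isomerase with PGI, G6PDH, diaphorase coupling enzymes; amount: PMI at 15 ng/mL final; also added: Mannose-6-phosphate 1.0 mM (near-saturating) plus 0.22 mM NADP+; incubation: enzyme reaction with compound 20 min at room temperature; signal: resorufin fluorescence (Ex 544/Em 590 nm) from resazurin via diaphorase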
L major viab – Leishmania major promastigote growth inhibition, primary screen; Leishmania major promastigotes, resazurin fluorescence viability; hit rate 9% among 200,000; inhibition, % at 10 µM; in the data active means inhibition above about 50%;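 further: promastigotes grown with compound for 44 hours at 28 °C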
PMI act – activators of human PMI, primary screen, biochemical, fluorescence intensity, near-Km mannose 6-phosphate | purified human PMI, coupled resazurin fluorescence, 20 min; stronger effect = higher value; 1 = vehicle control, 0 substrate-free wells | activation factor at 20 µM | hit rate 0.005% among 190,000;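 active means activation factor of 2 or more at 20 µM, relative to plate controls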
Numbers stand for hits; - = inactive; . = no result shown.

SMILES | Diaph act CS | WT yeast gro inh | PMI act hi M6P | L major viab | PMI act
O=C(Nc1ccccc1)/C(=C/c1ccc2c(c1)OCO2)NC(=O)c1ccco1 | - | - | - | - | -
Cc1cc(C)n2ncc(C(=O)O)c2n1 | - | - | - | - | -
O=C(NC(=S)N(Cc1ccccc1)c1ccccn1)C1CC1 | - | - | - | - | -
COc1ccc(/C=N/NC(=O)CCc2ccccc2)cc1O | - | - | - | - | -
Cc1cccc(OCCSCc2nc3ccccc3[nH]2)c1 | - | - | - | - | -
O=C(c1ccco1)N1CCCN(Cc2nc(-c3cccs3)no2)CC1 | - | - | - | 86 | -
CS(=O)(=O)N1CCCC(C(=O)Nc2ccc(F)cc2F)C1 (stereo not given) | - | - | - | - | -
Cc1ccc(CN2C(=O)c3ccccc3NC2c2ccccn2)cc1 (stereo not given) | - | - | - | 62.6 | -
CCn1c(=S)ccc2ccc(OC)cc21 | - | - | 2 | - | -
O=C(Cc1ccccc1)Nc1ccccc1C(=O)Nc1ccccc1 | - | - | - | 65 | -
N#Cc1c(-c2ccncc2)c2c([nH]c1=S)CCCC2 | - | - | - | - | -
Cc1ccc(S(=O)(=O)c2nc(-c3cccs3)oc2NCCCN(C)C)cc1 | - | - | - | 98 | -
O=C(/C=C/c1cccs1)N1CCN(Cc2ccc3c(c2)OCO3)CC1 | - | - | - | - | -
COc1ccc(C(=O)c2sc3nc(C)cc(-c4cccs4)c3c2N)cc1OC | - | - | - | - | -
C=CCOc1ccc2ccccc2c1CNCCCN1CCOCC1 | - | 64.2 | - | - | -
O=C(CSc1ncccc1C(=O)O)c1cccc(C(F)(F)F)c1 | - | - | 2.2 | - | -
CN1C(=O)/C(=C/c2cc(C(C)(C)C)c(O)c(C(C)(C)C)c2)NC1=S | - | - | - | - | -
COCCNC(=S)N1CCN(c2ccc(Cl)cc2)CC1 | - | - | - | - | -
O=C(c1cc(-c2ccco2)nc2ccccc12)N1CCN(c2ccc(F)cc2)CC1 | - | - | - | 67 | -
COc1cnc(-c2ccccn2)nc1Oc1c(C)cccc1C | - | - | - | 72 | -
Cc1nc2ccc(-c3nc4ccccc4o3)cc2[nH]1 | - | - | - | 72.1 | -
O=C(N/N=C/c1ccco1)c1cccc(N2CCCC2=O)c1 | - | - | - | - | -
Cc1ccc(C(=O)N2CCN(c3ncccn3)CC2)cc1S(=O)(=O)N1CCCCC1 | - | - | - | 59.4 | -
CCNC(=O)NC(=O)C(C)OC(=O)c1oc2ccccc2c1CSC1CCCCC1 (stereo not given) | - | - | - | 72 | -
CN(CCCCCCCCC(=O)/C=N/O)Cc1ccccc1 | - | - | - | 87 | -
SMILES | Diaph act CS | WT yeast gro inh | PMI act hi M6P | L major viab | PMI act
O=C1OC(Oc2ccccc2)(c2ccccc2)c2ccccc21 (stereo not given) | - | - | - | 98 | -
Cc1ccc(CNC(=O)CSc2nc3ccsc3c(=O)n2Cc2ccccn2)cc1 | - | - | - | - | -
COc1cc2c(cc1NC(=O)COC(=O)[C@@H](NS(=O)(=O)c1cccc(Cl)c1)C(C)C)oc1ccccc12 | - | - | - | 62.2 | -
Cc1ccc(-n2cc(CN(C)Cc3ncc[nH]3)c(-c3cccc(C)c3)n2)cc1 | . | 58.7 | . | 83.4 | .
Cc1nc([N+](=O)[O-])c(NCCO)n1Cc1ccccc1 | - | - | - | - | -
COc1ccc(CC(=O)NC(C)C2COc3ccccc3O2)cc1OC (stereo not given) | - | - | - | - | -
CC1(C)CN(c2ccccc2)N(Cc2ccc(F)cc2)C1=O | - | - | - | - | -
Cc1nc2cc(-c3ccccc3)nn2c(C)c1CCC(=O)N1CCN(c2ccccc2)CC1 | - | - | - | 87 | -
Cc1nc2cc(N=NC3=C(O)CCCC3=O)ccc2s1 | - | - | - | - | -
Cc1cc(NC(=O)CSc2nnc(-c3ccncc3)n2-c2ccc(F)cc2)no1 | - | - | - | - | -
O=C(OCCN1C(=O)c2cccc3c(N4CCOCC4)ccc(c23)C1=O)c1ccccc1Cl | - | - | - | 86 | -
O=C(CSc1nnc(-c2cc(-c3cccs3)nc3ccccc23)o1)NC1CCCCC1 | - | - | - | - | -
CCCCC(=O)NC(=S)Nc1cccc(NC(=O)c2ccco2)c1 | - | - | - | - | -
Cc1cc(/N=C/C=C2\N(C)c3ccccc3C2(C)C)n(CCC#N)n1 | - | - | - | 101 | -
Cc1ccc(SCCc2ccc(C)nc2)cc1 | - | - | - | - | -
CC(C)(C)n1nnnc1C(c1cccs1)N(Cc1cccnc1)Cc1ccco1 (stereo not given) | - | - | - | 79.1 | -
O=C(N/N=C/c1ccc(-c2cccc(C(F)(F)F)c2)o1)c1ccccc1Br | - | - | - | - | -
C=CCNc1oc(-c2cccs2)nc1S(=O)(=O)c1ccccc1 | - | - | - | 96 | -
COc1nc(NCCO)nc(Nc2ccccc2F)n1 | - | - | - | - | -
Cc1sc(NC(=O)C2CC=CCC2C(=O)O)c(C(=O)OC(C)C)c1C (stereo not given) | - | - | - | - | -
C=CCn1c(O)c(N=NC(=S)Nc2ccc(OC)c(Cl)c2)c2ccccc21 | - | - | - | 97 | -
CCc1ccc2nc(N3C(=O)c4oc5ccccc5c(=O)c4C3c3ccc(OC)c(OC)c3)sc2c1 (stereo not given) | - | - | - | - | -
O=C(Nc1nc(-c2ccccn2)cs1)C1CCCC1 | - | - | - | 78.8 | -
CCn1c(SCC(=O)NCc2ccccc2)nc2c(c1=O)SC(C)C2 (stereo not given) | - | - | - | - | -
C[C@H]1C=C(C(=O)NCc2ccccc2)O[C@@H](OCc2ccc(CO)cc2)C1 | - | - | - | - | -
COc1ccc2nc(NC(=O)CCn3cccc3)sc2c1 | - | - | - | 56 | -
Cc1cccc(N=Cc2cc3c(cc2[N+](=O)[O-])OCO3)c1 | - | - | - | - | -

Bioassay records deposited in PubChem BioAssay by several laboratories.
